OX1R antag-1: OX1R (human) antagonism; O43613; OX1R-expressing cells, FRET antagonist read-out; inhibition, % at 6.6 µM; 330,000 compounds, 1.8% hits; AID 485270; in the data active = inhibition mostly above about 38%, no sharp cut-off; inactive = mostly below about 40%;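 also: 0% = agonist challenge alone and 100% = reference antagonist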
Target sequence (O43613 whole entry, looked up): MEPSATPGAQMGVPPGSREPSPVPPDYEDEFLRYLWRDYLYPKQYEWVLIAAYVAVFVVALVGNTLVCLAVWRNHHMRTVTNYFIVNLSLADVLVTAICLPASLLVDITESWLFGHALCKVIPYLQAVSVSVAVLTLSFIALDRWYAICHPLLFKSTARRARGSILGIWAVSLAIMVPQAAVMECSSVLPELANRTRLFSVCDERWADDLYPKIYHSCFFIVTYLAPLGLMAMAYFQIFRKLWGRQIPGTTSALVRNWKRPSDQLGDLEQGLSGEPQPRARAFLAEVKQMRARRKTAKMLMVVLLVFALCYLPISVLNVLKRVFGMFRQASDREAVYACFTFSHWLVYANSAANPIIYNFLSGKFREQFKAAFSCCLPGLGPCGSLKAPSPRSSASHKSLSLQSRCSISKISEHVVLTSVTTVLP
GPR7 antagonist: antagonists of human GPR7 (neuropeptides B/W receptor 1) | P48145 | inhibition, % at 4.4 µM | 290,000 compounds, 1.1% hits | GPR7-expressing cells, fluorescence antagonist assay | AID 1861; in the data active = inhibition above about 16%, passing the limit was not always enough;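 also: cells stimulated with the agonist NPW; 0% = agonist with vehicle and 100% = vehicle without agonist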
TAAR1 antag: antagonists of human TAAR1. 360,000 compounds, 1.5% hits. Q96RJ0. inhibition, % at 3 µM. CHO RD-HGA16 TAAR1, Fluo-8 calcium fluorescence, antagonist;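 active = inhibition above a per-plate cutoff, the mean inhibition of test compounds on that plate plus 3 SD, cut at about 49% in these data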;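 also: 0% = DMSO plus EC80 beta-PEA response and 100% = DMSO alone without agonist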
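System: RD-HGA16 CHO cells with stable hTAAR1 and Gα16 | Probe or stimulus: EC80 β-phenethylamine stimulus | Dosing: 3 µM, single point | Times: Dye loading 75 min at 37 °C, then 30 min room temperature | Measured by: Fluo-8 calcium-sensitive fluorescence | Read-out basis: % inhibition of agonist calcium response | Replicates: n of 1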
OX1R antag-2: blocks the human orexin 1 receptor; O43613; CHO/OX1R cells, Fluo-8 calcium fluorescence, orexin A; inhibition, % at 5 µM; 330,000 compounds, 0.43% hits;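 active = inhibition above its plate's threshold, mean inhibition of all tested compounds on the plate plus 3 SD, cut at about 37% in these data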;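 also: 0% = orexin A challenge wells and 100% = SB-334867-A antagonist wells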
TAAR1 agonist: human TAAR1 agonism; Q96RJ0; CHO RD-HGA16 TAAR1, Fluo-8 calcium fluorescence; vehicle wells 0%, saturating PEA agonist 100%; activation, % at 3 µM; 360,000 compounds, 0.99% hits;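 active = activation above the mean activation of all test compounds in the run plus 3 SD, cut at about 38% in these data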
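test system = CHO RD-HGA16 cells carrying human TAAR1 plus Gα16 | schedule = 17-24 h seeding, 75 min 37 °C dye, 30 min RT | compound dosing = 3 µM single concentration | control set = DMSO and PEA EC100 | replicates = n 1 | signal = Fluo-8 fluorescence, 5 s baseline then 140 s kinetic read | measure = percent activation vs PEA EC100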
CHO parental Ca: counter-screen for OX1R antagonists: effect in parental CHO cells; parental CHO-K1, ATP-induced calcium, Fluo-8 fluorescence; inhibition, % at 5.6 µM; 330,000 compounds, 0.63% hits;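 active = inhibition above that plate's mean sample inhibition plus 3 SD, cut at about 26% in these data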;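 also: 0% = ATP-challenged DMSO wells and 100% = DMSO wells without ATP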
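Test system: untransfected parental CHO cell line. Compound: one dose, 5.6 µM nominal. Detection: intracellular calcium via Fluo-8 no-wash fluorescent dye. Measure: % inhibition. Benchmarks: ATP-challenged DMSO wells low, unchallenged DMSO wells high.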
OX1R Fluo8 conf: confirmation of human orexin 1 receptor antagonists | shares compounds with OX1R antag-2 | CHO/OX1R cells, orexin A calcium Fluo-8 fluorescence | inhibition, % at 5 µM | 1,100 compounds, 38% hits | AID 492963; in the data active = inhibition above about 29%;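 also: 0% = agonist challenge alone and 100% = reference antagonist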
CHO Ca triplic: counter-screen for OX1R antagonists: effect in parental CHO cells. inhibition, % at 5.6 µM. shares compounds with OX1R antag-2. AID 492965. 1,100 compounds, 9.3% hits. parental CHO-K1, ATP-induced calcium, Fluo-8 fluorescence;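 active = inhibition above a per-plate limit, the mean inhibition of that plate's test compounds plus 3 SD, cut at about 25% in these data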;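 also: 0% = ATP challenge with DMSO and 100% = DMSO without ATP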
OX1R HTRF confirm: OX1R (human) antagonism, HTRF confirmed. 1,800 compounds, 49% hits. shares compounds with OX1R antag-1. AID 492964. OX1R-expressing cells, HTRF antagonist assay. inhibition, % at 6.6 µM; in the data active = inhibition above about 55%;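 also: CHO cells expressing OX1R stimulated with orexin A at about EC80; 0% = agonist challenge alone and 100% = reference antagonist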
CHO-K1 HTRF cnt: signal in parental CHO-K1 cells, OX1R antagonist counter-screen | shares compounds with OX1R antag-1 | HTRF counterscreen | inhibition, % at 6.6 µM | 1,800 compounds, 48% hits; in the data active = inhibition above about 17%;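 also: 0% = agonist challenge with vehicle and 100% = vehicle alone without agonist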
TAAR1 ag conf: confirmation of human TAAR1 agonists. CHO RD-HGA16 TAAR1, Fluo-8 calcium fluorescence; scaled: DMSO 0%, maximal phenethylamine 100%. activation, % at 3 µM. 2,400 compounds, 82% hits. shares compounds with TAAR1 agonist;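 active = activation above a cutoff set at the run's mean compound activation plus 3 SD, cut at about 39% in these data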
Ga16 nonsel ag: nonselective agonist in parental cells, TAAR1 agonist counter-screen; 2,400 compounds, 50% hits; shares compounds with TAAR1 agonist; CHO-Ga16 parental, Fluo-8 calcium fluorescence; normalized to maximal ATP response, DMSO zero; activation, % at 3 µM; AID 651787;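 active = activation above the run cutoff, the mean activation over all tested wells plus 3 SD, cut at about 12% in these data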;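 also: 0% = DMSO wells and 100% = maximal ATP response on the peak over basal ratio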
TAAR1 desens: counter-screen for human TAAR1 agonists: agonists that desensitize TAAR1 | shares compounds with TAAR1 agonist | CHO RD-HGA16 hTAAR1, Fluo-8 calcium, beta-PEA response inhibition | inhibition, % at 3 µM | 2,400 compounds, 46% hits | AID 651951;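 active = inhibition above the run cutoff, the mean inhibition of all test compounds plus 3 SD, cut at about 49% in these data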;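 also: beta-PEA stimulus applied at its EC80; loss of beta-PEA calcium signal after compound pretreatment read as receptor desensitization; 0% = DMSO with beta-PEA at EC80 and 100% = DMSO alone without agonist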
Ga16 nonsel ant: nonselective Ga16 antagonism, counter-screen; shares compounds with TAAR1 agonist; CHO-Ga16 ATP-induced calcium, Fluo-8 fluorescence; inhibition, % at 3 µM; 2,400 compounds, 39% hits;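 active = inhibition above the plate's mean compound inhibition plus 3 SD, computed per plate, cut at about 22% in these data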;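 also: 0% = EC80 ATP with DMSO and 100% = DMSO wells without ATP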
* = called active by the depositor; . = no result shown. A selection: hits, their analogues and other compounds. The true share with any hit is near 4.6%.

SMILES	OX1R antag-1	GPR7 antagonist	TAAR1 antag	OX1R antag-2	TAAR1 agonist	CHO parental Ca	OX1R Fluo8 conf	CHO Ca triplic	TAAR1 ag conf	Ga16 nonsel ag	TAAR1 desens	Ga16 nonsel ant	others
CCCc1nnc(NC(=O)Cn2c(=O)oc3cc(Br)ccc32)s1	-1.7	-2.7	63.2*	40.0	121.0*	5.5	27.7	10.7	105.6*	72.7*	74.9*	44.7*
Cn1c(SCc2ccc(F)cc2Cl)nc2ccccc2c1=O	11.5	.	-8.1	35.9	1.0	-10.6	3.1	-5.0	.	.	.	.
N#CCSc1nnc(Cc2ccc3c(c2)OCO3)o1	25.9	21.2	-12.3	-6.9	5.8	3.2	.	.	.	.	.	.
O=C(Nc1nnc(-c2ccc(Cl)cc2)o1)c1nc2ccccc2s1	-2.4	8.4	29.1	32.4	92.4*	-3.0	-3.8	3.8	84.7*	70.9*	49.9*	54.1*
O=C(NCc1ccccc1)c1cc(C2COCCN2S(=O)(=O)c2cccs2)on1 (centres undefined)	.	.	-24.4	.	5.8	.	.	.	.	.	.	.
COc1ccc(C(=O)NNC(=S)NC(=O)c2cccs2)cc1	18.7	-0.8	36.6	21.8	102.7*	17.8	0.2	-3.4	66.7*	40.0*	24.7	25.7*
O=C(Nc1ccccc1)[C@@H]1CC=C[C@@H]2CCN(Cc3ccc(Cl)c(Cl)c3)C(=O)[C@@H]21	84.6*	.	16.7	66.1*	57.3*	-26.7	55.5*	-17.6	51.1*	12.1*	16.6	2.0	OX1R HTRF confirm=92.1*;CHO-K1 HTRF cnt=2.4
COc1ccc(-n2c(=S)[nH]c3cc(C(=O)Nc4ccc(C)c(F)c4)ccc3c2=O)c(OC)c1	44.4	12.8	13.2	21.2	4.8	15.0	16.0	15.1	.	.	.	.
COc1ccc(NC(=O)CCN(c2ccc(OC)cc2)S(=O)(=O)c2ccc(C)c(C)c2)cc1	.	.	7.2	.	5.6	.	.	.	.	.	.	.
CCOc1ccc(NS(=O)(=O)c2ccc(NC(=S)NC(=O)CC(C)C)cc2)cc1	8.7	4.6	61.0*	29.4	71.9*	-1.1	20.0	-7.7	70.4*	30.7*	67.9*	38.5*
C=CCNC(=S)Nc1sc2c(c1C(=O)OCC)CC(C(C)C)OC2 (centres undefined)	18.5	5.0	-6.4	-29.6	5.7	-34.2	.	.	.	.	.	.
COCc1cc(N2CCN(C(=O)OC(C)(C)C)C[C@H]2C)ccc1N1CC[C@@H](O)C1	.	.	5.3	.	1.8	.	.	.	.	.	.	.
COc1ccc(C(=O)NC(=S)NNC(=O)c2cccc(C)c2)cc1	10.9	.	104.0*	36.3	169.8*	23.9	31.4*	12.8	148.0*	122.0*	106.4*	74.3*
Cc1ccc(C)c(Cn2nnc(C(=O)Nc3ccc4c(c3)OCCO4)c2N)c1	5.8	.	66.9*	22.5	102.0*	15.0	36.0*	20.2	105.2*	54.5*	63.4*	29.6*
